# SUMO1-SIM PPI: SUMO1-SIM interaction modulation. P63165. SUMO1 binding to a labelled peptide, TR-FRET, 1 h. inhibition, % at 20 µM. actives 0.33% (n = 360,000). AID 602429; in the data active means inhibition above about 37%
# DNMT1 block: inhibitors of human DNMT1; P26358; DNMT1 molecular beacon, Hinp1I cleavage, fluorescence; inhibition (reported as % activation of signal), % at 10 µM; actives 0.83% (n = 360,000); AID 588458; in the data active means inhibition above about 50%
# Target sequence (P26358 504-1616 limits assumed): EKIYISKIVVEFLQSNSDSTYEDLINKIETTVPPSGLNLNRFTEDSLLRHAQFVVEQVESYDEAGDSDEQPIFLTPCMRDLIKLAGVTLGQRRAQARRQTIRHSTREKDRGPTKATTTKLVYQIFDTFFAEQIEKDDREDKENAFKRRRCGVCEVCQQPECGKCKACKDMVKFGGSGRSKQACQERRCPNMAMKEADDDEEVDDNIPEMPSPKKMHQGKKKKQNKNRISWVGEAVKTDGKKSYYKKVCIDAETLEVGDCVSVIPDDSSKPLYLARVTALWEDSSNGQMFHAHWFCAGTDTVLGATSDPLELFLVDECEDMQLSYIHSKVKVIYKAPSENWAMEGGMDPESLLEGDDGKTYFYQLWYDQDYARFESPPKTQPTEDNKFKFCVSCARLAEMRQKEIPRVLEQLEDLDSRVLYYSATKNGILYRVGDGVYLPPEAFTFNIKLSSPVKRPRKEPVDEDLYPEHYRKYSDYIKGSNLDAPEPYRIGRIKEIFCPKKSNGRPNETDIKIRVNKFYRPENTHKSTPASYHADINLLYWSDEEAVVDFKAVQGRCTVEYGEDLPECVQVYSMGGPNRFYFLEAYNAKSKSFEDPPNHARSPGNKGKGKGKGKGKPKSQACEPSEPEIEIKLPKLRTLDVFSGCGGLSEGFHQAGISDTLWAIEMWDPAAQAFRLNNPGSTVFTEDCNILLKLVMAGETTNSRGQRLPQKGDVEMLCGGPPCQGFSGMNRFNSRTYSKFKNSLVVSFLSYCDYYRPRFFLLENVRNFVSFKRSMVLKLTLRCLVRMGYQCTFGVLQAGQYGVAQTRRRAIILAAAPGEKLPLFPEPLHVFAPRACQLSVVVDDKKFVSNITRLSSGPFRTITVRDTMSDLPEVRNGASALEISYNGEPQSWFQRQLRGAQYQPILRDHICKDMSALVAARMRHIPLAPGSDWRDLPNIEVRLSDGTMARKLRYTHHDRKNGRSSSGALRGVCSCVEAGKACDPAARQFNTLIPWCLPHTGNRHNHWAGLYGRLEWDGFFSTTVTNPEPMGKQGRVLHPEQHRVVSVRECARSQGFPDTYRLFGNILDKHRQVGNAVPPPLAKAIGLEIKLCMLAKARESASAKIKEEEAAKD
# CSN inh: CSN deneddylation inhibition; Q92905; Purified CSN, SCF-Nedd8-OG deneddylation, fluorescence polarization; inhibition, % at 12.5 µM; actives 0.38% (n = 360,000);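 active means pattern-corrected inhibition above about 35%, with an unprinted fluorescence ratio check between 0.5 and 1.5, limit read from the data, passing the limit was not always enough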;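 further: 0% = enzyme with substrate and 100% = substrate without enzyme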
#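 Material: purified human Csn5 enzyme expressed in HEK293T cells / Medium: Tris buffer pH 7.5, NaCl, DTT, Tween-20, trehalose, ovalbumin / Compound dosing: 12.5 µM single point / Schedule: 90 min incubation of compound, enzyme and substrate at room temperature / Signal: fluorescence polarization of the substrate / Control set: no-enzyme wells high, enzyme-with-substrate wells low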
# LMPTP inh: LMPTP (human) inhibition; recombinant LMPTP-A, OMFP fluorogenic substrate, fluorescence intensity; actives 0.22% (n = 360,000); inhibition, % at 20 µM; P24666;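 active means compounds that cut the enzyme signal by at least half of the control window in the single-dose screen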;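 further: plate controls were DMSO wells with enzyme plus substrate for no effect and substrate without enzyme for full effect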
#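 Test system – LMPTP-A enzyme · Amount – LMPTP-A at 0.625 nM final in the reaction · Buffer or medium – Bis-Tris pH 6.0, DTT, detergent · Reagent – OMFP 400 µM · Doses – single 20 µM dose · Schedule – reaction 50 min, room temperature, dark · Detection – fluorescence intensity of OMFP turnover product · Evaluation – percent inhibition versus substrate-only and uninhibited controls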
# STEP inh: blocks human striatal-enriched tyrosine phosphatase; P54829; recombinant STEP, OMFP fluorogenic substrate, fluorescence; inhibition, % at 20 µM; actives 0.25% (n = 360,000);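 active means inhibition at 20 µM, scaled per plate between control wells, above about 37%, limit read from the data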;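 further: 0% = DMSO with enzyme and substrate and 100% = substrate only without enzyme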
#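 Test system: STEP tyrosine phosphatase / Reagent: OMFP at 25 µM / Doses: 20 µM, 1% DMSO / Read-out: percent inhibition scaled to no-enzyme and uninhibited-enzyme controls, plate-pattern corrected / Detection: FITC-channel fluorescence of OMFP product / Medium: Bis-Tris buffer pH 6.0, 2.5 mM DTT, 0.005% Tween 20 / Schedule: 20 min at room temperature, dark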
# Scp-1 inhibitor: inhibitors of human Scp-1 phosphatase. actives 0.88% (n = 340,000). inhibition, % at 20 µM. Recombinant Scp1, phosphopeptide, malachite green phosphate absorbance. Q9GZU7;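 active means inhibition above about 50% at 20 µM, limit read from the data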;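 further: plate controls were DMSO wells with enzyme for no effect and wells lacking enzyme for full effect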
#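 Test system: SCP-1 phosphatase catalytic domain, residues 76-261 | Compound dosing: One concentration, 20 µM, with 1.0% DMSO | Schedule: 45 min room-temperature reaction, 5 min colour, 30 min stabiliser | Detection: Absorbance at 630 nm | Read-out basis: % inhibition of SCP-1 phosphate liberation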
# Numbers without * were called inactive; nt = no result given. Rows were chosen to be rich in hits. Some 2% of all compounds tested hit in one or more screens of this group.
SMILES,SUMO1-SIM PPI,DNMT1 block,CSN inh,LMPTP inh,STEP inh,Scp-1 inhibitor
O=S(=O)(NC1=NCCCCC1)c1cc(F)ccc1F,0.2,-2.2,2.7,1.2,-0.6,-1.0
COc1ccc(C(=O)C[N+]2(C)CCOCC2)cc1,3.2,-9.7,1.5,0.4,-1.9,100.8*
CCOC(=O)/C(C#N)=C/c1cccn1-c1ccc(Cl)cc1,-0.8,-0.7,-3.7,4.6,1.7,-14.1
NC1=C(Cl)C(=O)c2ccc(S(N)(=O)=O)cc2C1=O,6.0,79.8*,10.5,6.3,8.7,0.0
O=C(NCc1ccccn1)c1ccc2c(=O)n3nc(Nc4ccccc4)sc3nc2c1,52.2*,31.9,13.7,-0.2,-4.5,-3.4
CC(NC(=O)CCC(=O)Nc1ccccc1O)c1ccccc1 (stereo not drawn),1.8,-2.6,1.6,-1.8,2.9,-10.8
COCCN1C(=O)C(=O)/C(=C(/O)c2ccc(C)cc2)C1c1ccccn1 (stereo not drawn),0.4,0.6,2.0,-0.1,-1.6,16.4
O=c1c2ccccc2sn1-c1nccs1,5.4,0.3,-0.3,0.7,0.3,96.5*
CCN1C(=O)/C(=C\c2ccc(-c3ccc([N+](=O)[O-])cc3OC)o2)SC1=Nc1cccc(C(=O)O)c1,54.2*,-18.8,2.6,8.3,3.8,-8.8
CCC(C)[C@@H](CN)NCC1(c2ccccc2)CC1 (stereo partly drawn),37.1*,-0.3,-2.8,-2.7,-1.6,5.2
C[C@@H]1CN([C@@H](C)CO)C(=O)CCCn2nncc2CO[C@H]1CN(C)C(=O)c1ccccc1,3.5,4.9,-1.8,-2.8,-0.9,nt
O=C(/C=C/c1ccc(Cl)c([N+](=O)[O-])c1)Nc1ccc(NC(=O)c2ccco2)cc1,0.8,10.5,5.0,1.1,-0.3,-1.2
CCCNCC1C(Oc2ccc(Cl)cc2)C(=O)N1c1ccccc1C (stereo not drawn),4.2,1.7,-0.5,-1.8,-4.2,-6.3
CCCn1c(N)c(NCCN2CCOCC2)c(=O)[nH]c1=O,-1.2,2.7,-7.3,-1.7,4.2,-8.6
NNc1nc2c(Cl)ccc(Cl)c2s1,3.0,2.1,2.6,85.1*,33.0,-1.7
O=c1c2ccccc2c(/C=N/c2nnc(Cc3ccccc3)s2)c(O)n1-c1ccc(Cl)cn1,-13.8,-11.6,41.4*,-0.1,0.7,-7.8
CCOC(=O)c1c(C)nc2sc3c(c2c1-c1ccc(OC)cc1)NC(c1ccccc1)NC3=O (stereo not drawn),46.6*,-0.3,-6.6,1.4,-1.1,-3.0
Cc1ccc2c(c1)S/C(=C\c1cccc[n+]1C)N2CCO,-24.6,4.9,-0.3,-2.4,3.0,8.3
CNS(=O)(=O)c1ccc2nc(NC(=O)/C=C/c3ccco3)sc2c1,10.6,6.1,56.1*,5.0,-1.5,6.2
NNC(=O)C(=O)NCCCN1CCOCC1,3.4,2.8,2.2,-0.6,-1.7,-1.3
N#CCc1nc2ccc(S(=O)(=O)N3CCOCC3)cc2s1,4.9,-13.9,49.4*,0.0,-3.1,9.0
O=C(O)CCCCC1CCSS1 (stereo not drawn),3.4,13.6,35.4*,15.4,0.6,24.1
COc1ccc(O)c(C(=O)c2coc(=N)c(C(=O)Nc3ccc(SC(F)F)cc3)c2)c1,-22.3,-5.7,55.8*,0.4,-2.6,-2.3
COC(=O)Cc1c(O)ccn(CCc2c[nH]c3ccccc23)c1=O,-0.3,-2.3,73.5*,-0.4,-3.6,-5.5
CCn1c(SCc2nc3sc(C(=O)O)c(C)c3c(=O)[nH]2)nc2ccccc21,40.7*,43.8,32.6,1.6,15.7,65.4*
SMILES,SUMO1-SIM PPI,DNMT1 block,CSN inh,LMPTP inh,STEP inh,Scp-1 inhibitor
C[C@@H]1CN([C@H](C)CO)C(=O)c2cc(Br)cnc2O[C@@H]1CN(C)C(=O)c1cccc(F)c1,-0.6,4.1,-3.2,-3.2,3.3,nt
CCCCCn1c(=O)[nH]c2cc(C(=O)NCc3ccccn3)ccc2c1=O,-0.5,0.0,2.0,-1.9,1.0,-12.6
C=CCC[C@H](Cc1ccc(F)cc1)C(=O)OC[C@@H](Cc1c[nH]c2ccccc12)NC(=O)[C@@H](CC=C)CC(=O)N[C@@H](CO)Cc1ccccc1,-4.9,-10.8,1.9,1.2,5.8,-7.7
O=C(NCc1cccc(C(F)(F)F)c1)c1cccc2c1C(=O)c1ccc(N3CCC(Cc4ccccc4)CC3)cc1S2(=O)=O,-3.4,15.2,-0.9,1.3,-1.9,-8.6
C[C@H]1Cn2cnc(C(=O)Nc3ccccc3)c2C(=O)N1,7.1,4.1,-1.3,-1.5,-5.1,nt
CN(C)S(=O)(=O)c1ccc(C(=O)Nc2nnc(SCc3cccc(F)c3)s2)cc1,1.1,7.3,-2.8,-2.9,-0.3,6.1
Cc1sc2c(c1C)C(=O)/C(=C\Nc1ccncc1)S(=O)(=O)N2C,-6.3,-4.4,35.0*,-0.3,1.1,-13.3
CCc1nc(N)nc(N)c1-c1ccc(Cl)c([N+](=O)[O-])c1,-14.2,1.7,1.9,46.9,-0.4,4.0
O=C(O)c1ccc(-c2cccc([N+](=O)[O-])c2)o1,-18.1,0.4,-0.5,-3.3,-3.0,-9.0
N#Cc1ccc(CN2CCN(C(=O)C3CC(=O)N(c4ccccc4F)C3)CC2)cc1 (stereo not drawn),-0.5,4.8,-0.1,-0.4,-3.4,-3.4
COc1cc(/C=C2\SC(N)=NC2=O)cc(Br)c1O,-41.4,3.4,47.4*,-17.1,-0.6,3.6
COc1ccc(-n2c(NC(=O)c3ccco3)c(C#N)c3nc4ccccc4nc32)cc1,33.5,13.2,38.2*,8.2,-1.3,-1.9
COC1=CC(=O)c2nc(Cl)ccc2C1=O,44.9*,85.0*,22.0,-0.5,-1.5,nt
COc1ccc(CN2C[C@@H](CO)O[C@@H](n3cnc4c(N5CCCC5)ncnc43)C2)cc1,-2.8,2.6,-0.1,0.9,2.5,nt
Cc1cccc2nc(COc3ccc(Cl)c4cccnc34)cn12,-13.0,-0.4,-8.1,4.1,4.5,-4.5
COc1ccc(NS(=O)(=O)c2cccc(C(=O)NNC(=O)c3ccccc3O)c2)cc1,3.3,1.6,-4.5,-0.9,-0.7,-15.2
CC(C)CCNc1nnnc2c1sc1nc(N3CCOCC3)c3c(c12)CC(C)(C)SC3,0.6,-11.1,60.3*,2.3,3.7,4.6
Fc1c(F)c(C(F)(F)F)c(F)c(F)c1N/N=C\c1cccs1,40.6*,-6.8,0.0,2.4,-1.7,-3.7
Cc1cc(-c2nn(-c3ccccc3F)cc2CN2CCN(c3ccncc3)CC2)c(C)s1,-3.4,4.9,-5.0,-1.1,2.4,6.5

# From PubChem BioAssay
